The subject of data set [1] is Human alphaherpesvirus 1. Kind of data set: Antiviral activity against Herpes simplex virus type 1 assessed as inhibition of viral entry into African green monkey Vero cells at 100 uM compound preincubated with virus for 45 mins followed by viral titration measured 48 hrs post viral titration by plaque formation assay relative to control. The data set is classed as functional. The note with it: Human alphaherpesvirus 1, Vero.

Data set [2] has as its system Human alphaherpesvirus 1. Kind of data set: Antiviral activity against Herpes simplex virus type 1 assessed as inhibition of viral entry into African green monkey Vero cells compound co-treated with cells and viral inoculum for 45 mins measured after 48 hrs by plaque formation assay. The data set is classed as functional, organism-based. The note with it: Human alphaherpesvirus 1, Vero. In a few lines:
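Cotreatment: Vero cells exposed to peptide (10–200 μM, serum-free DMEM) together with serial dilutions of LacZ HSV-1 inoculum for 45 min at 37 °C. Nonpenetrated virus inactivated by pH 3.0 citrate, then 48 h at 37 °C in DMEM with CMC; X-gal staining, plaques counted. Triplicates; inhibition percentage vs no-peptide control.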

The subject of another data set is Vero. As to the kind of experiment: Cytotoxicity against African green monkey Vero cells at 10 to 500 uM after 24 hrs by LDH assay. The data set is classed as cell-based. To be noted: chlorocebus sabaeus. In a few lines:
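Vero monolayers exposed to peptides at 10, 50, 100, 200, 250 and 500 μM for 24 h; viability read by lactate dehydrogenase release with a commercial cytotoxicity detection kit, compared against untreated cells.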

Data set [3] relates to Human alphaherpesvirus 1. Kind of data set: Antiviral activity against Herpes simplex virus type 1 assessed as inhibition of viral entry into African green monkey Vero cells at 20 to 200 uM compound treated post viral titration for 30 mins measured 48 hrs post viral titration by plaque formation assay. The data set is classed as functional, organism-based.

Our source for the inhibition, IC50 and Activity values is ChEMBL document CHEMBL3085728, “Conformational modifications of gB from herpes simplex virus type 1 analyzed by synthetic peptides” (J Med Chem, 2013).

Active and inactive are the calls of the source. The rule behind the calls is not given here.

A word on the inhibition: it is the relative decrease from the control value, in per cent. The IC50 is the point on the concentration scale where inhibition reaches its midpoint. In the case of H-FARLQFTYNHIQRHVRDMEGR-OH, the inhibition at 100 µM with Human alphaherpesvirus 1 [1] stood at 100%. In the data set with Human alphaherpesvirus 1 [2], the IC50 is 60 µM. In addition, the Activity entry in the data set with Vero was “Non-toxic”. Further, in the data set on Human alphaherpesvirus 1 [3], the inhibition result is “inactive”.

For the substance H-YNHIQRHVNDMLGR-OH, the inhibition at 100 µM with Human alphaherpesvirus 1 [1] came out at 100%. The Activity entry in the data set with Vero is listed as “Non-toxic”. For the same substance, the inhibition result with Human alphaherpesvirus 1 [3] is “inactive”.

H-YNHIQRHVNDMLGRVKKAWEE-OH: the Activity entry in the data set with Vero is listed as “Non-toxic”.
